# Results pooled from the literature.
# P2RY14: P2Y purinoceptor 14 (P2RY14, Homo sapiens, UniProt Q15391)
# Nuclear receptor subfamily 4 group A member 2: Nuclear receptor subfamily 4 group A member 2 (Homo sapiens, UniProt P43354)
SMILES,target,assay,system,conditions,measurement,value
COc1ccc2oc(-c3ccc4nc(N)oc4c3)c/c(=N\c3ccccc3NC(=O)CCN)c2c1,"Tyrosine-protein kinase JAK3 (JAK3, Homo sapiens, UniProt P52333)",binding,,1 µM,remaining binding,93%
C1=C/COCc2cc(ccc2OCCN2CCCC2)Nc2nccc(n2)-c2cccc(c2)COC/1,"Mitogen-activated protein kinase kinase kinase 1 (MAP3K1, Homo sapiens, UniProt Q13233)",binding,,0.1 µM,remaining binding,100%
NC/C(=C\F)COc1cccc(Cn2c(=S)[nH]c(=O)c3[nH]cnc32)c1,"Eosinophil peroxidase (Homo sapiens, UniProt P11678)","enzyme activity, inhibitor",,15 µM,remaining activity,41.3%
O=C(N[C@@H](Cc1c[nH]c2ccccc12)C(=O)O)C1c2ccccc2Oc2ccccc21,P2RY14,"cAMP, antagonist",HEK293,0.1 µM,inhibition,18.9%
CCN(CC)Cc1cc(Nc2ccnc3cc(Cl)ccc23)ccc1O,Nuclear receptor subfamily 4 group A member 2,"thermal stability, DSF",,100 µM,ΔTm,-0.09 °C
CC(C)OC(=O)[C@H](Cc1c[nH]c2ccccc12)NC(=O)c1ccc2c(c1)OCO2,P2RY14,"cAMP, antagonist",HEK293,0.1 µM,inhibition,10.7%
C#Cc1cc(-c2cc(Nc3nc(N[C@@H](C)c4ccc(F)cn4)ncc3Cl)n[nH]2)ccc1C=O,"Ribosomal protein S6 kinase alpha-4 (RPS6KA4, Homo sapiens, UniProt O75676)","enzyme activity, inhibitor",,0.2 µM,inhibition,8.79%
O=C(N[C@@H](Cc1c[nH]c2ccccc12)C(=O)O)c1cscn1,P2RY14,"cAMP, antagonist",HEK293,0.1 µM,inhibition,60.5%
Cc1onc(-c2ccccc2)c1-c1ccc(S(N)(=O)=O)cc1,Nuclear receptor subfamily 4 group A member 2,"thermal stability, DSF",,100 µM,ΔTm,-1 °C
Cc1cc(O)c(-c2ccc([C@@H](C)CN(C)C)cc2)c2c1[nH]c(=O)c1sccc12,"Eukaryotic elongation factor 2 kinase (EEF2K, Homo sapiens, UniProt O00418)","enzyme activity, inhibitor",,0.1 µM,inhibition,9.25%
CC(C)OC(=O)[C@H](Cc1c[nH]c2ccccc12)NC(=O)COc1ccccc1,P2RY14,"cAMP, antagonist",HEK293,0.1 µM,inhibition,79.3%
CCCCC(=O)Nc1ccc(-c2ccc3ncn(CCC)c(=O)c3c2)cn1,"Tyrosine-protein kinase JAK3, JH1 (JAK3, Homo sapiens, UniProt P52333)","binding, competition with immobilised ligand",,0.5 µM,remaining binding,100%
